The test system of the test is Sprague Dawley rats. Description: Antiinflammatory activity, carrageenan hind paw edema method. The format is in vivo. To be noted: rat, oral, equivalent to 20 mg/kg. Summed up: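 Sprague Dawley rats (100-200 g), six per group (3 male, 3 female). Test compound given orally in 1% sodium CMC suspension, equivalent to 20 mg/kg; controls received 1% CMC only. After 30 min, 0.1 ml 1% w/v carrageenan in normal saline injected into the right hind paw plantar surface. Paw volume measured by plethysmometer before dosing and at 0.5, 1, 2, 4 and 6 h. %inhibition = (1−Vt/Vc)×100, using mean relative volume change.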

With `CCc1cccc2c3c([nH]c12)C(CC)(CC(=O)O)OCC3` (racemic) [EC, (RS)-2-(1,8-Diethyl-4,9-dihydro-3H-pyrano[3,4-b]indol-1-yl) acetic acid], the “Antiinflammatory activity (6 h) Inhibition of edema (%)” value was found to be 81.9%.

Source of the values: publication PMC3831721 (Indian Journal of Pharmaceutical Sciences, 2013).
